Measured values published in ChEMBL document CHEMBL1149183, “Novel benzo[1,4]diazepin-2-one derivatives as endothelin receptor antagonists” (J Med Chem, 2004).

Key:
Rattus norvegicus [1] = organism: Rattus norvegicus; experiment: Duration of action of compound for reducing the blood pressure of rats was determined; type: functional
Outline: (§1)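 Single oral dose of 30 mg/kg suspended in 10% arabic gum to hypertensive Dahl salt-sensitive rats carrying telemetry for arterial pressure and heart rate; area between pre- and post-treatment pressure curves calculated; fall in mean arterial pressure and duration of action also taken from recordings.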

Endothelin-1 receptor = target: T1, Endothelin-1 receptor (Homo sapiens, UniProt P25101); experiment: Antagonist activity towards human recombinant Endothelin A receptor expressed in chinese hamster ovary (CHO) cells determined using [125I]ET1 as radioligand; type: functional, cell-based
T1 sequence (P25101 whole entry): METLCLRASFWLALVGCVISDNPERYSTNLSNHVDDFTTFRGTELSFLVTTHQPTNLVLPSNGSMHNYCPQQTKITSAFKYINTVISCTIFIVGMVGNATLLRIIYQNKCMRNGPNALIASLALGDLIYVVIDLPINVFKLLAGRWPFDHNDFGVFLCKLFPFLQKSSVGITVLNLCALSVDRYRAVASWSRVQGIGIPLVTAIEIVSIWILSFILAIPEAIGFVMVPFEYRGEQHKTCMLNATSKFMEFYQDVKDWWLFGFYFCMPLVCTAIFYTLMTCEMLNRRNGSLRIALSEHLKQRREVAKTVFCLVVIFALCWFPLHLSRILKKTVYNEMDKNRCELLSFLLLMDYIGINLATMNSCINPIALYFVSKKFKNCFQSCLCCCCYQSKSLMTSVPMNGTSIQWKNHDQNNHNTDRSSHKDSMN

Cytochrome P450 2D6 = Cytochrome P450 2D6 (Homo sapiens, UniProt P10635); experiment: Inhibition of human cytochrome P450 2D6; type: ADME
Cytochrome P450 2D6, sequence (P10635 whole entry, canonical isoform): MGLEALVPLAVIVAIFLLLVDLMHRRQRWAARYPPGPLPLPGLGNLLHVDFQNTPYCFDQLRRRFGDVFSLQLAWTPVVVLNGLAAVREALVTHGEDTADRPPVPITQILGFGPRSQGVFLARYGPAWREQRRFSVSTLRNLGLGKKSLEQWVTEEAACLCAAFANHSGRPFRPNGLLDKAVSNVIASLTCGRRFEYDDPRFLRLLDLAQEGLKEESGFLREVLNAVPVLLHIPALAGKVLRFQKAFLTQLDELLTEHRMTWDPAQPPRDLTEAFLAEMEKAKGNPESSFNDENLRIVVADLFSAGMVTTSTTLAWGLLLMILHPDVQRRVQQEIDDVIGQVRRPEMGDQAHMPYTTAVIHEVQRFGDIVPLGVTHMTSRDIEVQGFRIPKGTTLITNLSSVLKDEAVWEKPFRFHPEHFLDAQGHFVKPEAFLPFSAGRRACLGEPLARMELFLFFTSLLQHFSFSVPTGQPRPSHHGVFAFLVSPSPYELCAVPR
Outline: (§2)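 Human liver microsomes with isoform marker reactions near substrate Km: diclofenac 4'-hydroxylation (2C9), dextromethorphan […] (2D6), midazolam 1'-hydroxylation (3A4); metabolite formation by LC-MS/MS; IC50 reported.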

Rattus norvegicus [2] = experiment: In vivo area between curve (ABC) as calculated from the blood pressure recordings before and after administration of 30 mg/kg to hypertensive Dahl salt sensitive rats; number of rats=15; type: functional; outline: as §1
Cytochrome P450 2C9 = Cytochrome P450 2C9 (Homo sapiens, UniProt P11712); experiment: Inhibition of human cytochrome P450 2C9; type: ADME; outline: as §2
Cytochrome P450 2C9, sequence (P11712 whole entry): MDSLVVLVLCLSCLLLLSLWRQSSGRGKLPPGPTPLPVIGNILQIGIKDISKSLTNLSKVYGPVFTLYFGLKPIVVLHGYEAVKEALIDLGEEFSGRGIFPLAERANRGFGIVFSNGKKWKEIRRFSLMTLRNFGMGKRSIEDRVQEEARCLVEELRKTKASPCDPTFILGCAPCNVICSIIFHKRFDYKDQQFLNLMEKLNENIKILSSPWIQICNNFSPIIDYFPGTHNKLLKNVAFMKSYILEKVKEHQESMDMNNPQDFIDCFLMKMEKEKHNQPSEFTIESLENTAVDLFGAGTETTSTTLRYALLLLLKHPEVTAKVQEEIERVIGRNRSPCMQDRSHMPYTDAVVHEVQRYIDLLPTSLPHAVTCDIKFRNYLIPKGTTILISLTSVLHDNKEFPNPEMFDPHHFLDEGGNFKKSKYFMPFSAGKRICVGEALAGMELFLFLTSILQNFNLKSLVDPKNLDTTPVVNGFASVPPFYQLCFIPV

Cytochrome P450 3A4 = Cytochrome P450 3A4 (Homo sapiens, UniProt P08684); experiment: Inhibition of human cytochrome P450 3A4; type: ADME; outline: as §2
Cytochrome P450 3A4, sequence (P08684 whole entry): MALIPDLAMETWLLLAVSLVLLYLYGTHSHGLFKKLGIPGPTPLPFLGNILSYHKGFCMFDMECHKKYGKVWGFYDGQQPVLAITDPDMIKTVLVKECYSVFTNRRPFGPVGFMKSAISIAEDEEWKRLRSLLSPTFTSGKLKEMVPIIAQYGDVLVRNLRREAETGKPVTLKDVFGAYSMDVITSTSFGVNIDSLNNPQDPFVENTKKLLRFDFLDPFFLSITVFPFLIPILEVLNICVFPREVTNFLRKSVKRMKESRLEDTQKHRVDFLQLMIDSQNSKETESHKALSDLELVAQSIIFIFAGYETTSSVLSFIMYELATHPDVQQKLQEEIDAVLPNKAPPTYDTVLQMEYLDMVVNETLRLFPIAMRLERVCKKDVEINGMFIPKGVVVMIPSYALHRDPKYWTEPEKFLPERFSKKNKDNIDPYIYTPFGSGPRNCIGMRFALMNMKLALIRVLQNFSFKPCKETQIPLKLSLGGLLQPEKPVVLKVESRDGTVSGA

Endothelin receptor [3] = target: T2, Endothelin receptor (Rattus norvegicus, UniProt P26684+P21451); experiment: Inhibitory potency at native endothelin A and B receptors by inhibiting sarafotoxin Sf6 contractions of rat tracheal rings; type: functional
T2 sequence (P26684 whole entry): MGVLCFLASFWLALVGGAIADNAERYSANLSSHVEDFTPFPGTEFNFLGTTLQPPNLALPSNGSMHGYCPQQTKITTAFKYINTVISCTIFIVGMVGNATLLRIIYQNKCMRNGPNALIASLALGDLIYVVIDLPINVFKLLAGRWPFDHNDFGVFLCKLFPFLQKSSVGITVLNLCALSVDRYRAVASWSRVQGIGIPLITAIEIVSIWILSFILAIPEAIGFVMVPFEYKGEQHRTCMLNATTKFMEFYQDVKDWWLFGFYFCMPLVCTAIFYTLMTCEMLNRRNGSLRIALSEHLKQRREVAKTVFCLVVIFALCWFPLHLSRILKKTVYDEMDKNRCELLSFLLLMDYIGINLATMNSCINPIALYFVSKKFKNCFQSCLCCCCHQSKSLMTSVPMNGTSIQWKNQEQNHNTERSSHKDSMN
T2 sequence (P21451 whole entry): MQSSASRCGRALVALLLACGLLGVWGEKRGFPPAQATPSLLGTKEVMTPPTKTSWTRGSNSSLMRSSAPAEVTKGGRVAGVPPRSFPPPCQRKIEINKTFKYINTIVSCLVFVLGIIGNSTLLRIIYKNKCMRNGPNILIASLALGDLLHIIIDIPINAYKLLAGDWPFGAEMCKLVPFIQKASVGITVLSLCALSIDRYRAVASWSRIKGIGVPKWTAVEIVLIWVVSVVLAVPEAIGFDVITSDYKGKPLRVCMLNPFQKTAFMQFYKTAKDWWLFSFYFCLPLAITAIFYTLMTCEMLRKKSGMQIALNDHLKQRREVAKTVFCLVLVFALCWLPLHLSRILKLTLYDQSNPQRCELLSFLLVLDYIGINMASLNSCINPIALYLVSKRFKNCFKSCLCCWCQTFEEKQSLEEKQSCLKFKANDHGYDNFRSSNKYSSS

Endothelin receptor [4] = target: T2, Endothelin receptor; experiment: Inhibitory potency at native endothelin A and endothelin B receptors by inhibiting endothelin-1 contractions of rat aortic rings; type: functional
[5] = Log D value was evaluated; type: physicochemical; details: octanol/water, pH 7.4; read-out: Log D7.4
Outline: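 Shake-flask partition, n-octanol versus aqueous phase buffered to pH 7.4 (67 mM KH2PO4/67 mM Na2HPO4), volume ratio 1:9; both phases assayed by HPLC.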

Rattus norvegicus [6] = organism: Rattus norvegicus; experiment: Maximum effect on reduction of mean arterial blood pressure was determined in rats; type: functional; outline: as §1
[7] = target: T3, Endothelin receptor type B (Homo sapiens, UniProt P24530); experiment: Antagonist activity towards human recombinant Endothelin B receptor expressed in chinese hamster ovary (CHO) cells determined using [125I]ET1 as radioligand; type: functional, cell-based
T3 sequence (P24530 whole entry): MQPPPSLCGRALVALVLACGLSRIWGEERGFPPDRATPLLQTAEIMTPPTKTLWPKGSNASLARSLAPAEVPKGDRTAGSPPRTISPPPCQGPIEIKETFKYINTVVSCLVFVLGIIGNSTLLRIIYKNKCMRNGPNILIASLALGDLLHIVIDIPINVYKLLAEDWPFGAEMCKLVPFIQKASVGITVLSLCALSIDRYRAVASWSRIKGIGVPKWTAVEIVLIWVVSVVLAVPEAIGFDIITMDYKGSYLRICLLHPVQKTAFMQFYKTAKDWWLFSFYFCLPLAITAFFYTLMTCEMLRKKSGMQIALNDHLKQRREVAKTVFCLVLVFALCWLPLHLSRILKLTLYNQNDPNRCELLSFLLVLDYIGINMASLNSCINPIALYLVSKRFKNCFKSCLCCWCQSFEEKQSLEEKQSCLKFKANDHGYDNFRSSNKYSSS

Rattus norvegicus [8] = experiment: In vivo area between curve (ABC) as calculated from the blood pressure recordings before and after administration of 30 mg/kg to hypertensive Dahl salt sensitive rats; number of rats=12; type: functional; outline: as §1
Rattus norvegicus [9] = experiment: In vivo area between curve (ABC) as calculated from the blood pressure recordings before and after administration of 30 mg/kg to hypertensive Dahl salt sensitive rats; number of rats=10; type: functional; outline: as §1
Rattus norvegicus [10] = experiment: In vivo area between curve (ABC) as calculated from the blood pressure recordings before and after administration of 30 mg/kg to hypertensive Dahl salt sensitive rats; number of rats=14; type: functional; outline: as §1
Rattus norvegicus [11] = experiment: In vivo area between curve (ABC) as calculated from the blood pressure recordings before and after administration of 30 mg/kg to hypertensive Dahl salt sensitive rats; number of rats=6; type: functional; outline: as §1

| Compound | Duration of action (Rattus norvegicus [1]) [h] | IC50 (Endothelin-1 receptor) [nM] | IC50 (Cytochrome P450 2D6) [nM] | ABC (Rattus norvegicus [2]) [mmHg·h] | IC50 (Cytochrome P450 2C9) [nM] | IC50 (Cytochrome P450 3A4) [nM] | pA2 (Endothelin receptor [3]) | pA2 (Endothelin receptor [4]) | logD [5] | Max effect (Rattus norvegicus [6]) [mmHg] | IC50 [7] [nM] | ABC (Rattus norvegicus [8]) [mmHg·h] | ABC (Rattus norvegicus [9]) [mmHg·h] | ABC (Rattus norvegicus [10]) [mmHg·h] | ABC (Rattus norvegicus [11]) [mmHg·h] |
| --- | --- | --- | --- | --- | --- | --- | --- | --- | --- | --- | --- | --- | --- | --- | --- |
| Cc1cc(C)nc(O[C@H](C(=O)O)[C@@]2(c3cccc(-c4ccccc4)c3)NCC(=O)N(Cc3c(F)cc(F)cc3F)c3ccccc32)n1 (racemic) | 24 | 7.9 | > 50000 | 250 | 28000 | 7000 | 7.07 | 9.03 | 1.8 | -12 | 89.8 |  |  |  |  |
| Cc1cc(C)nc(O[C@H](C(=O)O)[C@@]2(c3ccccc3)NCC(=O)N(C)c3ccccc32)n1 (racemic) |  | 12.3 | > 50000 |  | > 50000 | > 50000 |  |  | -2 |  | 184 |  |  |  |  |
| CCCCc1cccc([C@]2([C@H](Oc3nc(C)cc(C)n3)C(=O)O)NCC(=O)N(Cc3c(C)cc(C)cc3C)c3ccccc32)c1 (racemic) | 24 | 18.3 |  |  |  |  | 7.44 | 7.83 |  | -21 | 13.6 | 285 |  |  |  |
| Cc1cc(C)cc(O[C@H](C(=O)O)[C@@]2(c3ccccc3)NCC(=O)N(Cc3c(F)cccc3Cl)c3ccccc32)c1 (racemic) | 30 | 18.9 |  |  |  |  | 6.89 | 6.59 |  | -13 | 184 | 267 |  |  |  |
| Cc1cc(C)nc(O[C@H](C(=O)O)[C@@]2(c3ccccc3)NCC(=O)N(Cc3c(F)cc(F)cc3F)c3ccccc32)n1 (racemic) | 54 | 2.5 | > 50000 |  | > 50000 | 41000 | 6.18 | 8.18 | 0.4 | -21 | 83.6 |  | 674 |  |  |
| Cc1cc(C)cc(O[C@H](C(=O)O)[C@@]2(c3ccccc3)NCC(=O)N(Cc3c(F)cc(F)cc3F)c3ccccc32)c1 (racemic) | 32 | 17.2 | > 50000 |  | 15000 | 14000 | 7.02 | 8.27 | 2.1 | -28 | 565 |  |  | 483 |  |
| COC(c1ccccc1)(c1ccccc1)[C@H](Oc1nc(C)cc(C)n1)C(=O)O (racemic) [AMBRISENTAN] | 32 | 21.7 |  |  |  |  | 5.63 | 7.09 |  | -17 |  |  |  |  | 409 |
| CCCCc1cccc([C@]2([C@H](Oc3nc(C)cc(C)n3)C(=O)O)NCC(=O)N(Cc3c(F)cc(F)cc3F)c3ccccc32)c1 (racemic) | 18 | 13.9 | > 50000 |  | 15000 | 5000 | 7.72 | 8.36 | 2.3 | -13 | 33.2 |  |  |  | 214 |
| COc1ccc(CN2C(=O)CN[C@](c3cccc(C)c3)([C@H](Oc3nc(C)cc(C)n3)C(=O)O)c3ccccc32)cc1 (racemic) |  | 6.3 |  |  |  |  |  | 6.32 |  |  | 50.7 |  |  |  |  |
| CCCCc1cccc([C@]2([C@H](Oc3nc(C)cc(C)n3)C(=O)O)NCC(=O)N(Cc3c(F)cccc3Cl)c3ccccc32)c1 (racemic) | 36 | 7.6 |  |  |  |  | 7.88 | 8.72 |  | -23 | 7.1 | 409 |  |  |  |
| Cc1cc(C)nc(O[C@H](C(=O)O)[C@@]2(c3ccccc3)NCC(=O)N(Cc3c(F)ccc(F)c3F)c3ccccc32)n1 (racemic) |  | 2.4 |  |  |  |  |  | 8.38 |  |  | 13.2 |  |  |  |  |
| COc1ccc(CN2C(=O)CN[C@](c3ccc(F)c(C)c3)([C@H](Oc3nc(C)cc(C)n3)C(=O)O)c3ccccc32)cc1 (racemic) |  | 7.3 |  |  |  |  |  | 6.53 |  |  | 33.2 |  |  |  |  |
| Cc1cc(C)nc(O[C@H](C(=O)O)[C@@]2(c3cccc(-c4ccccc4)c3)NCC(=O)N(Cc3c(Cl)cccc3Cl)c3ccccc32)n1 (racemic) | 18 | 16.9 |  |  |  |  | 7.37 | 8.98 |  | -15 | 25 | 200 |  |  |  |
| CCCCc1cccc([C@]2([C@H](Oc3nc(C)cc(C)n3)C(=O)O)NCC(=O)N(Cc3ccc(OC)cc3)c3ccccc32)c1 (racemic) |  | 7.9 |  |  |  |  |  | 7.69 |  |  | 36.5 |  |  |  |  |
| Cc1cc(C)nc(O[C@H](C(=O)O)[C@@]2(c3ccccc3)NCC(=O)N(Cc3ccccc3F)c3ccccc32)n1 (racemic) |  | 3.5 |  |  |  |  |  | 7.22 |  |  | 33.1 |  |  |  |  |
